# The source made the active and inactive calls. The calls are words filed in the database; no cut-off is given here.
# Columns and labels:
# OVCAR [1] = experiment: Growth inhibition of human OVCAR cells after 48 hrs by MTT assay; type: functional
# How it was run: (§1)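 Cells seeded 3000/well (OVCA, SW620, H460) or 5000/well (AGS), grown 24 h, then exposed to serial dilutions (DMSO stock) for 48 h at 37 °C, 5% CO2. MTT (2 mg/ml in PBS) added for 2 h; formazan dissolved in DMSO and read at 570 nm. Inhibition = (1 − At/Ac)×100 vs vehicle; GI50 interpolated from dose–response curves; four to six separate experiments, mean ± SEM.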
# SW-620 [2] = experiment: Growth inhibition of human SW620 cells after 48 hrs by MTT assay; type: functional; details: SW-620, 48 h; how it was run: as §1
# NCI-H460 [3] = experiment: Growth inhibition of human H460 cells after 48 hrs by MTT assay; type: functional; details: NCI-H460, 48 h; how it was run: as §1
# AGS [4] = experiment: Growth inhibition of human AGS cells at 40 uM after 48 hrs by MTT assay; type: functional, cell-based
# How it was run: (§2)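 MTT growth inhibition at the top tested concentration of 40 uM, 48 h exposure, cells seeded as for GI50 (3000/well OVCA, SW620, H460; 5000/well AGS).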
# AGS [5] = experiment: Growth inhibition of human AGS cells after 48 hrs by MTT assay; type: functional; how it was run: as §1
# NCI-H460 [6] = experiment: Growth inhibition of human H460 cells at 40 uM after 48 hrs by MTT assay; type: functional, cell-based; how it was run: as §2
# SW-620 [7] = experiment: Growth inhibition of human SW620 cells at 40 uM after 48 hrs by MTT assay; type: functional, cell-based; how it was run: as §2
# OVCAR [8] = experiment: Cell cycle arrest in human OVCAR cells assessed as accumulation at sub-G1 phase at 1.2 uM after 24 hrs by propidium iodide staining-based FACS analysis; type: functional
# How it was run: (§3)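 OVCA cells given 0.5% DMSO or compound for 24 h, harvested, PBS-rinsed, fixed in 80% ethanol and held at −20 °C until analysis. Propidium iodide DNA staining and flow cytometry; apoptotic nuclei scored as the subdiploid (sub-G1) peak, given as percent of the whole population. Untreated cells served as blank.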
# OVCAR [9] = experiment: Cell cycle arrest in human OVCAR cells assessed as accumulation at sub-G1 phase at 2.5 uM after 24 hrs by propidium iodide staining-based FACS analysis; type: functional; how it was run: as §3
# OVCAR [10] = experiment: Cell cycle arrest in human OVCAR cells assessed as accumulation at sub-G1 phase at 5 uM after 24 hrs by propidium iodide staining-based FACS analysis; type: functional; how it was run: as §3
# OVCAR [11] = experiment: Induction of apoptosis in human OVCAR cells assessed as PARP cleavage at 1.2 to 5 uM after 16 hrs by Western blot analysis; type: functional, cell-based
# How it was run: (§4)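 OVCA cells treated 16 h (vehicle 1% DMSO), washed in PBS, lysed; 50 ug protein run on 15% SDS-PAGE, transferred to nitrocellulose, blocked overnight at 4 °C in TBST/5% milk. Probed with anti-PARP (1:500), anti-cleaved caspase-3, anti-cleaved caspase-9, anti-phospho-Akt, anti-Akt, anti-beta-actin (1:1000), then secondary IgG 1:10,000 for 1 h at room temperature; ECL detection. Total Akt used as reference for phospho-Akt.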
# OVCAR [12] = experiment: Induction of apoptosis in human OVCAR cells assessed as increase in cleaved caspase-3 level at 1.2 to 5 uM after 16 hrs by Western blot analysis; type: functional, cell-based; how it was run: as §4
# OVCAR [13] = experiment: Induction of apoptosis in human OVCAR cells assessed as increase in cleaved caspase-9 level at 1.2 to 5 uM after 16 hrs by Western blot analysis; type: functional, cell-based; how it was run: as §4
# [14] = target: RAC-alpha serine/threonine-protein kinase (Homo sapiens) (UniProt P31749); experiment: Inhibition of Akt phosphorylation in human OVCAR cells at 1.2 to 5 uM after 16 hrs by Western blot analysis; type: cell-based; how it was run: as §4
# OVCAR [15] = experiment: Growth inhibition of human OVCAR cells at 40 uM after 48 hrs by MTT assay; type: functional, cell-based; how it was run: as §2
# Chain of RAC-alpha serine/threonine-protein kinase (Homo sapiens) (P31749 whole entry): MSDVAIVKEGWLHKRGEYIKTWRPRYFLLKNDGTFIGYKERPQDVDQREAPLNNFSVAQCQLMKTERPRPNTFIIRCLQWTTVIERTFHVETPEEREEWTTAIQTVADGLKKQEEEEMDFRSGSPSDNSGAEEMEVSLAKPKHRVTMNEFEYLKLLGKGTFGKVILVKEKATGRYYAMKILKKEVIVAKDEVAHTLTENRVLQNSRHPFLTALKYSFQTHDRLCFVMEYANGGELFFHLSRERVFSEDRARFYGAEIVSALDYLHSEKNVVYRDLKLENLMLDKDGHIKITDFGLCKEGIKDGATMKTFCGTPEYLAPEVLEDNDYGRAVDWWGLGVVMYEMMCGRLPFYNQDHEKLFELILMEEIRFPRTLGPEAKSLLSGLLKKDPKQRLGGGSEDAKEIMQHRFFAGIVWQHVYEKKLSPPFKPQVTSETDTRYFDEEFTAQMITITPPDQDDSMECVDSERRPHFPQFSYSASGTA
GI50 (OVCAR [1]),GI50 (SW-620 [2]),GI50 (NCI-H460 [3]),GI50 (AGS [5]),Structure (SMILES),growth inhibition (GI) (AGS [4]),growth inhibition (GI) (NCI-H460 [6]),growth inhibition (GI) (SW-620 [7]),also measured
28.9 µM,26.4 µM,17.9 µM,–,COc1ccc(-c2cc(-c3ccc([N+](=O)[O-])cc3)[nH]n2)cc1OC,inactive,–,–,–
10.8 µM,23.5 µM,8.9 µM,13.1 µM,O=[N+]([O-])c1ccc(-c2cc(-c3ccc4c(c3)OCO4)n[nH]2)cc1,–,–,–,–
17.5 µM,28.6 µM,–,14.6 µM,O=[N+]([O-])c1ccc(-c2cc(-c3ccc(Br)cc3)n[nH]2)cc1,–,inactive,–,–
9.9 µM,27.2 µM,10.4 µM,11.3 µM,COc1ccc(-c2cc(-c3ccccc3)n[nH]2)cc1,–,–,–,–
5.8 µM,10.6 µM,4.6 µM,7.5 µM,Oc1ccccc1-c1cc(-c2ccccc2-c2ccccc2)n[nH]1,–,–,–,–
18.6 µM,–,21.5 µM,–,Nc1ccc(-c2cc(-c3ccc(C(F)(F)F)cc3)n[nH]2)cc1,inactive,–,inactive,–
–,–,–,–,CN(C)c1ccc(-c2cc(-c3ccc(C(F)(F)F)cc3)n[nH]2)cc1,inactive,inactive,inactive,–
2.75 µM,–,–,6.9 µM,FC(F)(F)c1ccc(-c2cc(-c3ccccc3-c3ccccc3)n[nH]2)cc1,–,inactive,inactive,Activity (OVCAR [8]): 11.43%; Activity (OVCAR [9]): 15.75%; Activity (OVCAR [10]): 23.51%; Activity (OVCAR [11]): Active; Activity (OVCAR [12]): Active; Activity (OVCAR [13]): Active; inhibition [14]: Active
12.8 µM,–,11.6 µM,–,COc1ccc(-c2cc(-c3ccc(Cl)cc3)n[nH]2)cc1,inactive,–,inactive,–
5.8 µM,–,6.1 µM,11.4 µM,O=[N+]([O-])c1cccc(-c2cc(-c3ccccc3)n[nH]2)c1,–,–,inactive,–
–,–,–,–,COc1ccc(-c2cc(-c3ccc(N)cc3)[nH]n2)cc1OC,inactive,inactive,inactive,growth inhibition (GI) (OVCAR [15]): inactive
17.5 µM,26.9 µM,13.2 µM,19 µM,COc1ccc(-c2cc(-c3ccc4ccccc4c3)n[nH]2)cc1,–,–,–,–
–,12.2 µM,20.7 µM,24.1 µM,O=[N+]([O-])c1ccc(-c2cc(-c3ccc(Cl)cc3)n[nH]2)cc1,–,–,–,growth inhibition (GI) (OVCAR [15]): inactive
14.2 µM,–,9.1 µM,–,COc1ccccc1-c1cc(-c2ccccc2-c2ccccc2)n[nH]1,inactive,–,inactive,–
17.9 µM,–,8.2 µM,8.4 µM,Nc1ccc(-c2cc(-c3ccccc3-c3ccccc3)n[nH]2)cc1,–,–,inactive,–
11.7 µM,–,20.5 µM,–,COc1ccccc1-c1cc(-c2ccc([N+](=O)[O-])cc2)[nH]n1,inactive,–,inactive,–
14 µM,–,–,–,COc1ccc(-c2cc(-c3ccc(F)cc3)n[nH]2)cc1,inactive,inactive,inactive,–

GI50 (OVCAR [1]),GI50 (SW-620 [2]),GI50 (NCI-H460 [3]),GI50 (AGS [5]),Structure (SMILES),growth inhibition (GI) (AGS [4]),growth inhibition (GI) (NCI-H460 [6]),growth inhibition (GI) (SW-620 [7]),also measured
22.8 µM,11.2 µM,–,14.8 µM,COc1ccc(-c2cc(-c3ccc(C(F)(F)F)cc3)n[nH]2)cc1,–,inactive,–,–
0.67 µM,0.89 µM,0.73 µM,0.79 µM,COc1ccc(-c2cc(-c3ccccc3-c3ccccc3)n[nH]2)cc1,–,–,–,Activity (OVCAR [8]): 14.97%; Activity (OVCAR [9]): 20.53%; Activity (OVCAR [10]): 32.05%; Activity (OVCAR [11]): Active; Activity (OVCAR [12]): Active; Activity (OVCAR [13]): Active; inhibition [14]: Active
–,25.4 µM,26.7 µM,–,Nc1ccc(-c2cc(-c3ccccc3)n[nH]2)cc1,inactive,–,–,growth inhibition (GI) (OVCAR [15]): inactive
19.1 µM,–,11.2 µM,–,COc1cccc(-c2cc(-c3ccc([N+](=O)[O-])cc3)[nH]n2)c1,inactive,–,inactive,–
7.2 µM,–,10.2 µM,–,O=[N+]([O-])c1ccc(-c2cc(-c3ccccc3)n[nH]2)cc1,inactive,–,inactive,–
–,–,–,–,COc1ccc(-c2cc(-c3ccc(N)cc3)[nH]n2)cc1,inactive,inactive,inactive,growth inhibition (GI) (OVCAR [15]): inactive
27.3 µM,14.3 µM,18.3 µM,–,COc1ccc(-c2cc(-c3ccc([N+](=O)[O-])cc3)[nH]n2)cc1,inactive,–,–,–
–,18.1 µM,–,18.3 µM,O=[N+]([O-])c1ccc(-c2cc(-c3ccc(F)cc3)n[nH]2)cc1,–,inactive,–,growth inhibition (GI) (OVCAR [15]): inactive
–,–,–,–,O=[N+]([O-])c1ccc(-c2cc(-c3ccc(C(F)(F)F)cc3)n[nH]2)cc1,inactive,inactive,–,growth inhibition (GI) (OVCAR [15]): inactive
3.4 µM,12.2 µM,2.7 µM,1.2 µM,O=[N+]([O-])c1ccc(-c2cc(-c3ccccc3-c3ccccc3)n[nH]2)cc1,–,–,–,–
6.2 µM,25.9 µM,6.9 µM,9.2 µM,Oc1ccc(-c2cc(-c3ccccc3-c3ccccc3)n[nH]2)cc1,–,–,–,–
9.2 µM,19.6 µM,20.1 µM,9.8 µM,Oc1ccc(-c2cc(-c3ccc(C(F)(F)F)cc3)n[nH]2)cc1,–,–,–,–
–,–,–,–,COc1cccc(-c2cc(-c3ccc(N)cc3)[nH]n2)c1,inactive,inactive,inactive,growth inhibition (GI) (OVCAR [15]): inactive
20.7 µM,–,27.1 µM,–,COc1ccc(-c2cc(-c3ccc(Br)cc3)n[nH]2)cc1,inactive,–,inactive,–
–,21.1 µM,–,–,COc1ccccc1-c1cc(-c2ccc(N)cc2)[nH]n1,inactive,inactive,–,growth inhibition (GI) (OVCAR [15]): inactive
5.8 µM,–,8.7 µM,7.5 µM,COc1cccc(-c2cc(-c3ccccc3-c3ccccc3)n[nH]2)c1,–,–,inactive,–
